Data reported in ChEMBL document CHEMBL1125397, “Pyrazole-related nucleosides. Synthesis and antiviral/antitumor activity of some substituted pyrazole and pyrazolo[4,3-d]-1,2,3-triazin-4-one nucleosides” (1992).
pEC50, pIC50: −log10 of the molar value.

What was measured:
Vero [1] = experiment: Concentration of compound required to reduce by 50% the number of african swine fever virus (ASFV) plaques in vero cells; assay type: functional; conditions: Chlorocebus sabaeus, read-out: ED50 (the source's name)
Raji = experiment: Compound concentration required to reduce by 50% the number of human B (Raji)cells after three cell cycles; assay type: functional; conditions: read-out: ID50 (the source's name)
Procedure, shortened: (§1)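 Suspension cultures seeded at 1×10^5 cells/mL in RPMI-1640 with 10% FCS. Grown with a range of compound concentrations at 37 °C for 72 h, then counted on a Coulter counter. Growth is expressed as a percentage of untreated controls, and the 50% inhibitory dose is taken by linear regression. Mean of three separate experiments.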

[2] = Compound concentration required to reduce by 50% the number of T-H9 lymphoblastoid cells after three cell cycles; assay type: functional; conditions: Homo sapiens; read-out: ID50 (the source's name); procedure, shortened: as §1
H9 = experiment: Compound concentration required to reduce by 50% the number of H9 cells chronically infected with the HIV-1 (H9/IIIB) after three cell cycles; assay type: functional; conditions: Homo sapiens, read-out: ID50 (the source's name); procedure, shortened: as §1
Vero [3] = experiment: Concentration of compound required to reduce by 50% the number of coxsackie virus plaques in vero cells; assay type: functional; conditions: Chlorocebus sabaeus, read-out: ED50 (the source's name)
Vero [4] = experiment: Compound concentration required to reduce by 50% the number of fibroblast-like cells (Vero) after three cell cycles; assay type: functional; conditions: Chlorocebus sabaeus, read-out: ID50 (the source's name)
Procedure, shortened: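 Vero monolayers seeded at 1×10^5 cells/mL in DMEM with 10% newborn calf serum and left to adhere overnight. Medium with various compound concentrations was then added for 3 days at 37 °C. Cells were trypsinized and counted on a Coulter counter. The 50% dose comes from linear regression of percent growth against untreated controls. Mean of three experiments.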

Vero [5] = experiment: Concentration of compound required to reduce by 50% the number of vesicular stomatitis virus (VSV) plaques in vero cells; assay type: functional; conditions: Chlorocebus sabaeus, read-out: ED50 (the source's name)
Vero [6] = experiment: Concentration of compound required to reduce by 50% the number of herpes simplex virus (HSV-1) plaques in vero cells; assay type: functional; conditions: Chlorocebus sabaeus, read-out: ED50 (the source's name)
L1210 = experiment: Compound concentration required to reduce by 50% the number of murine lymphocytic leukemia (L1210) cells after three cell cycles; assay type: functional; conditions: Mus musculus, read-out: ID50 (the source's name)
Procedure, shortened: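 Mouse L1210 leukemia cells seeded at 1×10^5 cells/mL in RPMI-1640 with 10% FCS. Exposed to graded compound concentrations at 37 °C for 36 h, then counted on a Coulter counter. Growth is taken as a percentage of untreated controls, and the 50% dose is found by linear regression. Mean of three experiments.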

[7] = Compound concentration required to reduce by 50% the number of T-MT4 lymphoblastoid cells after three cell cycles; assay type: functional; conditions: Homo sapiens; read-out: ID50 (the source's name); procedure, shortened: as §1
Vero [8] = experiment: Concentration of compound required to reduce by 50% the number of polio virus plaques in vero cells; assay type: functional; conditions: Chlorocebus sabaeus, read-out: ED50 (the source's name)
[9] = Compound concentration required to reduce by 50% the number of T-C8166 lymphoblastoid cells after three cell cycles; assay type: functional; conditions: Homo sapiens; read-out: ID50 (the source's name); procedure, shortened: as §1
C8166 = experiment: Effective dose which reduces the HIV-1 yield in C8166 cells by 90%; assay type: functional, Homo sapiens
Procedure, shortened: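 C8166 cells at 1×10^8/mL infected with 1×10^5 CCID50 HIV-1 (from H9/IIIB supernatants) for 2 h at 37 °C, washed three times, then resuspended at 1×10^5/mL with compound for 3 days. Virus yield was measured by limiting-dilution end-point titration on C8166 (1:2 dilutions, four wells each, syncytia scored after 4 days, Reed–Muench CCID50/mL).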

In the case of `NC(=O)c1nn([C@@H]2O[C@H](CO)[C@@H](O)[C@H]2O)cc1I`, the pEC50 (Vero [1]) was less than 2.87, the pIC50 (Raji) was less than 2.87 and the pIC50 [2] was 4.40. The pIC50 (H9) was 4.70, the pEC50 (Vero [3]) was 3.92 and the pIC50 (Vero [4]) was less than 2.87. For the same molecule, the pEC50 (Vero [5]) was less than 2.87, the pEC50 (Vero [6]) was less than 2.87 and the pIC50 (L1210) was less than 2.87. For the same molecule, the pIC50 [7] was 4.57, the pEC50 (Vero [8]) was less than 2.87 and the pIC50 [9] was 5.10. For the same molecule, the ED90 (C8166) was 20 µM.
Work on `NC(=O)c1nn(C2O[C@H](CO)[C@@H](O)[C@H]2O)cc1N` (stereo partly specified) yielded a pEC50 (Vero [1]) of less than 2.74, a pIC50 (Raji) of 2.89 and a pIC50 [2] of 3.24. The pIC50 (H9) was 3.26, the pEC50 (Vero [3]) was less than 2.74 and the pIC50 (Vero [4]) was less than 2.74. The pEC50 (Vero [5]) was less than 2.74, the pEC50 (Vero [6]) was less than 2.74 and the pIC50 (L1210) was less than 2.74. The pIC50 [7] was 3.33, the pEC50 (Vero [8]) was less than 2.74 and the pIC50 [9] was 3.49. It also gave an ED90 (C8166) greater than 320 µM.
For `CCCCCn1nnc2c(C)nn(C3O[C@H](CO)[C@@H](O)[C@H]3O)c2c1=O` (stereo partly specified), the pEC50 (Vero [1]) was less than 2.85, the pIC50 (Raji) was 2.85 and the pIC50 [2] was 3.15. For the same molecule, the pEC50 (Vero [3]) was less than 2.85, the pIC50 (Vero [4]) was less than 2.85 and the pEC50 (Vero [5]) was less than 2.85. The pEC50 (Vero [6]) was less than 2.85, the pIC50 (L1210) was less than 2.85 and the pIC50 [7] was 3.27. It also gave a pEC50 (Vero [8]) of less than 2.85, a pIC50 [9] of 3.55 and an ED90 (C8166) greater than 200 µM.
In the case of `NC(=O)c1nn(C2O[C@H](CO)[C@@H](O)[C@H]2O)cc1[N+](=O)[O-]` (stereo partly specified), the pEC50 (Vero [1]) was less than 2.76, the pIC50 (Raji) was less than 2.76 and the pIC50 [2] was less than 2.76. The pIC50 (H9) was less than 2.76, the pEC50 (Vero [3]) was less than 2.76 and the pIC50 (Vero [4]) was less than 2.76. The pEC50 (Vero [5]) was less than 2.76, the pEC50 (Vero [6]) was less than 2.76 and the pIC50 (L1210) was less than 2.76. For the same molecule, the pIC50 [7] was 4.10, the pEC50 (Vero [8]) was less than 2.76 and the pIC50 [9] was 4.92. It also gave an ED90 (C8166) of 25.4 µM.
For `NC(=O)c1ccn(C2O[C@H](CO)[C@@H](O)[C@H]2O)n1` (stereo partly specified), the pEC50 (Vero [1]) was less than 2.69, the pIC50 (Raji) was 2.99 and the pIC50 [2] was 2.99. The pIC50 (H9) was less than 2.99, the pEC50 (Vero [3]) was less than 2.69 and the pIC50 (Vero [4]) was less than 2.99. The pEC50 (Vero [5]) was less than 2.69, the pEC50 (Vero [6]) was less than 2.69 and the pIC50 (L1210) was less than 2.99. The pIC50 [7] was less than 2.99, the pEC50 (Vero [8]) was less than 2.69 and the pIC50 [9] was 3.05. For the same molecule, the ED90 (C8166) was greater than 900 µM.
Molecule `Cc1c(N)c(C(N)=O)nn1C1O[C@H](CO)[C@@H](O)[C@H]1O` (stereo partly specified) has a pEC50 (Vero [1]) of less than 2.74, a pIC50 (Raji) of less than 2.74 and a pIC50 [2] of less than 2.74. It also gave a pIC50 (H9) of less than 2.74, a pEC50 (Vero [3]) of less than 2.74 and a pIC50 (Vero [4]) of less than 2.74. For the same molecule, the pEC50 (Vero [5]) was less than 2.74, the pEC50 (Vero [6]) was less than 2.74 and the pIC50 (L1210) was less than 2.74. For the same molecule, the pIC50 [7] was less than 2.74, the pEC50 (Vero [8]) was less than 2.74 and the pIC50 [9] was less than 2.74. For the same molecule, the ED90 (C8166) was greater than 1840 µM.
With `NC(=O)c1nn(C2O[C@H](CO)[C@@H](O)[C@H]2O)cc1Br` (stereo partly specified) the pEC50 (Vero [1]) was less than 2.81, the pIC50 (Raji) was less than 2.81 and the pIC50 [2] was 4.30. The pIC50 (H9) was 4.30, the pEC50 (Vero [3]) was less than 2.81 and the pIC50 (Vero [4]) was less than 2.81. It also gave a pEC50 (Vero [5]) of less than 2.81, a pEC50 (Vero [6]) of less than 2.81 and a pIC50 (L1210) of less than 2.81. It also gave a pIC50 [7] of 4.70, a pEC50 (Vero [8]) of less than 2.81 and a pIC50 [9] of 5.40. For the same molecule, the ED90 (C8166) was 12.2 µM.
In the case of `Cc1c([N+](=O)[O-])c(C(N)=O)nn1C1O[C@H](CO)[C@@H](O)[C@H]1O` (stereo partly specified), the pEC50 (Vero [1]) was less than 2.78, the pIC50 (Raji) was less than 2.78 and the pIC50 [2] was less than 2.78. It also gave a pIC50 (H9) of less than 2.78, a pEC50 (Vero [3]) of less than 2.78 and a pIC50 (Vero [4]) of less than 2.78. For the same molecule, the pEC50 (Vero [5]) was less than 2.78, the pEC50 (Vero [6]) was less than 2.78 and the pIC50 (L1210) was less than 2.78. The pIC50 [7] was 2.83, the pEC50 (Vero [8]) was less than 2.78 and the pIC50 [9] was less than 2.78. The ED90 (C8166) was greater than 1650 µM.
With `Nc1nc2c(ncn2COCCO)c(=O)[nH]1` [ACYCLOVIR] the pEC50 (Vero [1]) was less than 2.89 and the pEC50 (Vero [6]) was 7.40.
`COc1cccc2c1C(=O)c1c(O)c3c(c(O)c1C2=O)C[C@@](O)(C(=O)CO)C[C@@H]3O[C@H]1C[C@H](N)[C@H](O)[C@H](C)O1` [DOXORUBICIN] showed a pIC50 (Raji) of 8.00, a pIC50 [2] of 8.00 and a pIC50 (H9) of 8.00. It also gave a pIC50 (Vero [4]) of 7.00, a pIC50 (L1210) of 7.70 and a pIC50 [7] of 8.00. The pIC50 [9] was 8.00.
With `N=C(N)N` [GUANIDINE] the pEC50 (Vero [8]) was 3.90.
`CN(Cc1cnc2nc(N)nc(N)c2n1)c1ccc(C(=O)N[C@@H](CCC(=O)O)C(=O)O)cc1` [METHOTREXATE] gave a pIC50 (Raji) of 7.70, a pIC50 [2] of 7.52 and a pIC50 (H9) of 7.52. The pIC50 (Vero [4]) was 7.70, the pIC50 (L1210) was 7.40 and the pIC50 [7] was 7.52. It also gave a pIC50 [9] of 7.52.
Molecule `Cc1cn([C@H]2C[C@H](N=[N+]=[N-])[C@@H](CO)O2)c(=O)[nH]c1=O` [ZIDOVUDINE] has an ED90 (C8166) of 0.003 µM.
